# From BindingDB's records for doi:10.1021/jm980495r (Institute of Mutagenesis and Differentiation, 1999)
# How the values were obtained:
# [1] = biological target: T1, B1 bradykinin receptor (Rattus norvegicus, UniProt P97583); experiment: Antagonistic activity against Bradykinin receptor B1 of rat ileum longitudinal smooth muscle.
# T1 sequence (P97583 whole entry): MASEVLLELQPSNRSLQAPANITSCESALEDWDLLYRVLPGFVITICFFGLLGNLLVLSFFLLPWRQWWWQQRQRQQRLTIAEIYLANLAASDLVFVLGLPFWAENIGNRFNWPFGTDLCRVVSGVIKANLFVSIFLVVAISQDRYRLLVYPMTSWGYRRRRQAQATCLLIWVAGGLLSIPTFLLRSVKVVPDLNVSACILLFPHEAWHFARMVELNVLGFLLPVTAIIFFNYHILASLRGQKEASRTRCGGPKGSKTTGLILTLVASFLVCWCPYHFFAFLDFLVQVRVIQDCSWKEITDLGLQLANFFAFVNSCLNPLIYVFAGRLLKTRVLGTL
# Outline: (§1)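 Rat ileum longitudinal muscle-myenteric plexus strips in oxygenated (95% O2/5% CO2) Krebs with indomethacin, guanethidine (3 μM each), chlorpheniramine, atropine (1 μM each). Cumulative desArg9-BK curves with thiorphan, bestatin, captopril (1 μM each); antagonist given 15 min before repeat curve at 1–10 μM. Contraction read-out; pA2 (dose ratio 2), mean ± SE of 4–15 experiments.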
# [2] = biological target: T2, B2 bradykinin receptor (Cavia porcellus, UniProt O70526); experiment: Antagonistic activity against Bradykinin receptor B2 of guinea pig ileum longitudinal smooth muscle.
# T2 sequence (O70526 whole entry): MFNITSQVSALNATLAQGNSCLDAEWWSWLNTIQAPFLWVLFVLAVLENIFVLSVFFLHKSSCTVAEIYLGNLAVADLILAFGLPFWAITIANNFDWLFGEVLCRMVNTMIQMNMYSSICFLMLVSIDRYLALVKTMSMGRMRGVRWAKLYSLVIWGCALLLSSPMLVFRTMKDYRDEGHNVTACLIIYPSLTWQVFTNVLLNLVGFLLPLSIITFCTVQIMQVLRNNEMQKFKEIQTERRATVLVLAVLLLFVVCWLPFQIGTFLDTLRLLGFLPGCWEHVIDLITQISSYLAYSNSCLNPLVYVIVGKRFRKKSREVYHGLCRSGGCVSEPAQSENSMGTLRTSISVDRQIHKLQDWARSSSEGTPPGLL
# Outline: as §1, with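 “Guinea pig” for “Rat”, “BK” for “desArg9-BK”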
Compound,Kd [1] [µM],Kd [2] [µM]
N=C(N)NCCC[C@H](NC(=O)[C@H](CCCCN)NC(=O)[C@@H](N)CCCCN)C(=O)N1CCC[C@H]1C(=O)N1CC(O)C[C@H]1C(=O)NCC(=O)N[C@H](C(=O)N[C@@H](CO)C(=O)N[C@@H](C(=O)N1C(C(=O)O)C[C@@H]2CCCC[C@@H]21)C1Cc2ccccc2C1)C1Cc2ccccc2C1 (some centres undefined) [B-9858],0.00794,3.16
N=C(N)NCCC[C@@H](N)C(=O)N[C@@H](CCCNC(=N)N)C(=O)N1CCC[C@H]1C(=O)N1CC(O)C[C@H]1C(=O)NCC(=O)N[C@H](C(=O)N[C@@H](CO)C(=O)N[C@@H](C(=O)N1C(C(=O)N[C@H](CCCNC(=N)N)C(=O)O)C[C@@H]2CCCC[C@@H]21)C1Cc2ccccc2C1)C1Cc2ccccc2C1 (some centres undefined) [B-9430],0.0199,0.00631
